Bioassay records as filed in PubChem BioAssay.
Runt-CBFb FRET: blocks binding of human RUNX1 Runt domain to CBFb | actives 0.46% (n = 220,000) | Cerulean-Runt/Venus-CBFb FRET ratio 530/480, 1 h | Q01196+Q13951 | AID 1496 | inhibition, % at 20 µM;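 active means inhibition over about 50% at 20 µM in the single-dose screen, limit read from the data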;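 further: 0% = DMSO wells and 100% = excess unlabeled CBFb competitor control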
Target sequence (Q01196 whole entry, looked up, the tested form may be a part): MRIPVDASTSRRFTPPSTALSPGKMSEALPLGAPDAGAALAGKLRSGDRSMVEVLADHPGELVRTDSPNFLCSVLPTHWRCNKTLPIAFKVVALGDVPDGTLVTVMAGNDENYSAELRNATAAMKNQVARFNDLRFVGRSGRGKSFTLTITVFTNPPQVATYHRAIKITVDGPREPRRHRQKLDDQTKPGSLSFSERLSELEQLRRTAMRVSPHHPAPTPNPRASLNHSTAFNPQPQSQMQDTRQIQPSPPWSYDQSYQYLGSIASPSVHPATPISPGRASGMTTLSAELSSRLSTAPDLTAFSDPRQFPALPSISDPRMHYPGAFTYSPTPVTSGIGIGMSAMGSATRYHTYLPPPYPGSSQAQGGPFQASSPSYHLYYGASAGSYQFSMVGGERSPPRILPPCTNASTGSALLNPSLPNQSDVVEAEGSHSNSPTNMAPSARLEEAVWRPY
Target sequence (Q13951 whole entry, looked up, the tested form may be a part): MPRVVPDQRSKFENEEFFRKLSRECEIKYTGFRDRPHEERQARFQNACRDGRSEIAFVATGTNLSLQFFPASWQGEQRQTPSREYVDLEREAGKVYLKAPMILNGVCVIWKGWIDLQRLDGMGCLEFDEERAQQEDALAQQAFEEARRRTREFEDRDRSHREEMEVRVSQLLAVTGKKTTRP
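Measured by: fluorescence energy transfer, 422 nm excitation, 530/480 nm emission; Assay system: Cerulean-Runt domain; Medium: Tris pH 7.5 buffer with BSA; Measure: loss of energy transfer signal; Controls: 5 µM unlabeled CBFb as full-inhibition high control; Incubation: protein complex preformed 1 h, compound exposure 1 h, room temperature, dark.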
RanGTP-Imp inh: inhibitors of RanGTP-importin-beta interaction, primary screen, biochemical, FRET, CFP-Ran, YFP-importin-beta, homogeneous | cell-free CFP-Ran/YFP-importin-beta FRET ratio | inhibition, % (no concentration beside the values) | actives 1.1% (n = 300,000);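 active means more than half of the replicate wells show a fall in the fluorescence ratio signal beyond about 16%, limit read from the data, passing the limit was not always enough; inconclusive means exactly half of the replicate wells pass the set limit; inactive means fewer than half of replicates pass the limit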;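 further: 0% = DMSO wells and 100% = Ran loaded with GDP instead of GTP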
Runt-SMMHC FRET: blocks binding of human RUNX1 Runt domain to CBFb-SMMHC; AID 1434; inhibition, % at 20 µM; actives 0.74% (n = 220,000); Cerulean-Runt/Venus-CBFb-SMMHC FRET ratio 530/480, 1 h;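 active means mean inhibition across duplicate retests at 20 µM reaching about 50%, limit read from the data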;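 further: 0% = DMSO wells and 100% = wells with excess untagged CBFb-SMMHC; inhibitors lower the FRET ratio by blocking Runt binding to CBFb-SMMHC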
p97 inhibitor: blocks human p97 ATPase activity | P55072 | recombinant p97 ATPase, Kinase-Glo ATP luminescence, 3 h | inhibition, % at 8 µM | actives 0.42% (n = 220,000); in the data active means inhibition above about 15%;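 further: 0% = DMSO vehicle and 100% = wells lacking enzyme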
Tb hexokinase: T. brucei hexokinase 1 inhibition. recombinant TbHK1, G6PDH-coupled NADH A340. inhibition, % at 10 µM. AID 1430. actives 0.11% (n = 220,000);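 active means inhibition of 50% or more in the single-dose primary screen; inactive means inhibition below 50%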
Hck Nef HTS: inhibitors of human Hck kinase activated by Nef. P08631. Recombinant Hck-YEEI plus Nef, Z-Lyte FRET kinase assay. inhibition, % at 20 µM. actives 0.68% (n = 220,000);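 active means Hck-Nef kinase inhibition above about 50%, limit read from the data; inactive means inhibition below that limit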;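 further: 0% = DMSO with Hck plus Nef and 100% = Hck alone without Nef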
Active calls of the source: *; u = inconclusive; x = no result shown. This is a sample that favours compounds with a hit; in the whole collection about 2.1% have one here.

SMILES | Runt-CBFb FRET | RanGTP-Imp inh | Runt-SMMHC FRET | p97 inhibitor | Tb hexokinase | Hck Nef HTS
Cc1cc(Nc2cccc([N+](=O)[O-])c2)n2c(nc3ccccc32)c1C#N | 0.5 | -1.2 | -1.0 | 2.0 | -9.0 | 1.5
CCN1CCc2c(C#N)c(N3CCOCC3)nc(NCc3ccccc3)c2C1 | 40.4 | 27.8* | 58.1* | -3.9 | -14.7 | 4.1
CN1CCc2c(sc3c2C(=O)NC(c2ccccc2)N3)C1 (stereo unspecified) | 106.2* | 5.2 | 76.0* | 4.5 | -19.5 | 5.1
CCCn1c(NCc2cc(C)ccc2O)nc2ccccc21 | 2.0 | 27.6* | 0.2 | -0.8 | 1.1 | 2.5
CC(C)(C)c1ccc(C(=O)NCCCNC(=O)c2ccccn2)cc1 | x | 0.5 | x | x | x | x
COc1ccc(C(=O)NCCc2nnc(SCC(=O)Nc3ccccc3F)n2C)cc1 | -0.8 | -0.3 | -4.6 | -2.7 | 2.4 | 21.7
COc1cc2c(cc1NC(=O)/C=C/c1ccc([N+](=O)[O-])cc1)oc1ccccc12 | -3.7 | 0.5 | -3.7 | 6.6 | -4.6 | 5.4
Cc1ccnc(NC(=O)c2ccc(Cl)c(NC(=O)CCc3ccccc3)c2)c1 | 0.1 | 23.6* | -2.4 | -0.1 | 0.7 | 4.3
COc1ccc(-c2[nH]n(-c3ccc([N+](=O)[O-])cc3)c(=O)c2C=NCc2ccccc2)cc1 | -11.0 | 2.2 | -18.1 | 4.5 | -17.8 | 0.7
O=C(NNc1cccc(Cl)n1)Nc1ccccc1Cl | 2.4 | -1.7 | 3.9 | -1.6 | -9.8 | 0.7
CCOC(=O)c1c2ccc(OCC(=O)N/N=C/c3ccccc3C(F)(F)F)cc2n2ccccc12 | -2.0 | x | -14.6 | -1.4 | -9.6 | 7.9
O=c1[nH]c(SCc2c(Cl)cccc2Cl)nc2ccccc12 | 1.0 | 1.0 | 3.5 | 1.1 | -7.9 | 5.1
Cc1cc(SCC(=O)Nc2c(C)n(C)n(-c3ccccc3)c2=O)n2c(nc3ccccc32)c1C#N | x | x | x | 5.0 | -5.4 | 1.9
CNc1oc(/C=C/c2ccccc2)nc1C#N | 33.0 | -0.2 | 84.2* | 1.8 | -24.0 | 19.9
O=C(O)c1ccc(Oc2c(C(F)(F)F)oc3cc(O)ccc3c2=O)cc1 | -3.1 | 24.4* | -13.2 | 9.0 | -2.9 | 16.6
CC1=C(C(=O)NC2CCCc3c2cnn3-c2cc(F)cc(F)c2)OCCO1 (stereo unspecified) | x | 3.6 | x | x | x | x
O=C(Cn1nnc(-c2ccccc2F)n1)OCC(=O)c1ccccc1 | 1.6 | -2.5 | -1.3 | -2.6 | -0.7 | -6.6
CCOc1ccc(C2C(C#N)=C(N)SC(N)=C2C#N)c(OCC)c1 | 15.2 | 18.9* | 31.7 | 0.6 | -12.8 | 5.4
C=C(C)CSc1cc(C)c(C#N)c2nc3ccccc3n12 | 12.3 | 56.0* | 37.2 | 5.9 | -4.2 | 7.5
CCn1ccnc1CN(C)C(=O)c1cc(COc2ccc(OC)c3ccccc23)on1 | x | -1.2 | x | x | x | x
O=C(Nc1ccc2nc(-c3cccs3)c(-c3cccs3)nc2c1)NC1CC1 | -12.6 | 121.1* | -73.4 | 2.8 | -6.6 | 7.3
Cc1nnc(SCC(=O)NCc2ccc3c(c2)OCO3)[nH]c1=O | 1.0 | -0.7 | 4.2 | 3.6 | -0.7 | -13.8
O=C(N/C(=C/C=C\c1ccccc1)C(=O)N1CCOCC1)c1ccc(Br)cc1 | -1.0 | -4.2 | 1.9 | 0.9 | -29.9 | -6.8
CCCc1cc(C(=O)Cc2ccc(F)cc2)c(O)cc1O | -1.5 | -2.2 | -3.4 | -13.7 | -21.8 | -11.9
CC(=O)N1CCc2[nH]c3ccccc3c2C1 | -11.1 | 37.9* | -19.0 | 3.0 | 18.1 | -3.2
SMILES | Runt-CBFb FRET | RanGTP-Imp inh | Runt-SMMHC FRET | p97 inhibitor | Tb hexokinase | Hck Nef HTS
CCc1cc2c(N=Nc3c(O)[nH]c4ccccc34)ncnc2s1 | -1.9 | -1.4 | -68.0 | 4.5 | -7.3 | 1.9
O=c1cc2oc3cc(O)c(O)cc3c(-c3ccccc3[N+](=O)[O-])c-2cc1O | x | 17.5* | x | x | x | x
Cc1ccc(C(=O)Cn2nnc3ccccc32)cc1[N+](=O)[O-] | 0.7 | 0.7 | 2.6 | 5.0 | -13.0 | 20.8
Cc1cc(OCC(=O)Nc2ccc(S(=O)(=O)N3CCN(C)CC3)cc2)ccc1Br | x | 0.3 | x | x | x | x
COc1ccc(/C=C/C(=O)c2ccc(Cl)cc2)c(OC)c1 | -2.1 | 20.5* | -5.5 | 2.2 | 1.8 | 1.4
O=C(Nc1nc2c(s1)CN(Cc1ccccc1)CC2)C1CCCC1 | 52.6* | -4.6 | 118.4* | 4.5 | -7.4 | 27.9
c1ccc2sc(N3CCCN(Cc4nc(-c5cnccn5)no4)CC3)nc2c1 | -0.8 | -3.6 | 1.9 | -3.7 | -7.8 | -6.1
